Reference: ChEMBL document CHEMBL3352121, “Modulation of Activity Profiles for Largazole-Based HDAC Inhibitors through Alteration of Prodrug Properties” (ACS Med Chem Lett, 2014)
pIC50: −log10 of the molar value. Calls of active or inactive are those of the source. The rule behind the calls is not given here.

Key:
[1] = Drug metabolism in tumor of human HCT116 cells xenografted nu/nu mouse assessed largazole thiol formation at 50 mg/kg, po by HPLC-MS method; conditions: in vivo
[2] = target: Histone deacetylase (Homo sapiens) (UniProt Q13547+O15379+Q9UBN7+Q92769+Q9UQL6+Q8WUI4+Q9BY41+Q96DB2+P56524+Q9UKV0+Q969S8); test: Inhibition of HDAC in human HCT116 cells assessed as increase in histone H3 (Lys9/14) hyperacetylation at 320 pM to 10 uM after 8 to 24 hrs by immunoblotting method; assay type: cell-based; conditions: HCT-116
Outline: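 HCT116 cells were treated across a dose range, then harvested at 8 and 24 h post-treatment. Cellular HDAC inhibition was read as histone H3 (Lys9/14) hyperacetylation by immunoblot.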

HCT-116 [3] = test: In vivo inhibition of HDAC in tumor of human HCT116 cells xenografted nu/nu mouse assessed as increase in histone hyperacetylation at 10 mg/kg, ip after 24 hrs by immunoblotting method; assay type: functional, organism-based; set-up: dose 10 mg/kg
Outline: (§1)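 Mice bearing HCT116 xenografts were dosed intraperitoneally at 10 or 50 mg/kg, or orally at 50 mg/kg. Tumors were excised at 4, 12 and 24 h. Histone hyperacetylation in the tumors was assessed by immunoblot, n = 2.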

HCT-116 [4] = test: In vivo inhibition of HDAC in tumor of human HCT116 cells xenografted nu/nu mouse assessed as increase in histone hyperacetylation at 50 mg/kg, po after 4 to 12 hrs by immunoblotting method; assay type: functional, organism-based; set-up: dose 50 mg/kg
Outline: as §1

[5] = Drug metabolism in human HCT116 cells protein lysate solution assessed as largazole thiol formation at 25 ug/mL after 4 hrs by HPLC-MS method; assay type: ADME, cell-based; conditions: hct-116, 4 h
HCT-116 [6] = test: In vivo inhibition of HDAC in tumor of human HCT116 cells xenografted nu/nu mouse assessed as increase in histone hyperacetylation at 50 mg/kg, ip after 24 hrs by immunoblotting method; assay type: functional, organism-based; set-up: dose 50 mg/kg
Outline: as §1

Serum [7] = test: Drug metabolism in mouse serum assessed as largazole thiol formation after 0.25 to 1440 mins by HPLC-MS method; assay type: ADME, cell-free
[8] = Drug level in tumor of human HCT116 cells xenografted nu/nu mouse treated with 10 mg/kg, po largazole assessed as compound formation by HPLC-MS method; assay type: ADME, organism-based, Neoplasm, HCT-116; set-up: dose 10 mg/kg, route oral; conditions: in vivo
[9] = Drug level in human HCT116 cells protein lysate solution treated with 25 ug/mL compound 4 assessed as compound formation after 1 hr by HPLC-MS method; assay type: ADME, cell-based; conditions: hct-116, 1 h
Histone deacetylase 11 = target: T1, Histone deacetylase 11 (Homo sapiens, UniProt Q96DB2); test: Inhibition of HDAC11 (unknown origin) incubated for 3 hrs in presence of BSA and in absence of DTT by fluorescence assay
T1 sequence (Q96DB2 whole entry): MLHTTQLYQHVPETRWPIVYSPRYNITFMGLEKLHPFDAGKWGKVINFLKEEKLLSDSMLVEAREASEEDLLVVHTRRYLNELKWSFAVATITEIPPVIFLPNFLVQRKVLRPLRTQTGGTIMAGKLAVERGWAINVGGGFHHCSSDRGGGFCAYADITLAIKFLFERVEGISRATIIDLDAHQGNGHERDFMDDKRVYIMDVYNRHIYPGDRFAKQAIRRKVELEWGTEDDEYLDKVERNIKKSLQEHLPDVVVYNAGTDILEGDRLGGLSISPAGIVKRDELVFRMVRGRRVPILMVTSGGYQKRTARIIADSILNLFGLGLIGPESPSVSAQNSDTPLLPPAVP

Serum [10] = test: Drug metabolism in mouse serum treated with largazole assessed as compound formation after 0.25 to 1440 mins by HPLC-MS method; assay type: ADME, cell-free
[11] = Drug level in human HCT116 cells protein lysate solution treated with 25 ug/mL largazole assessed as compound formation after 30 mins by HPLC-MS method; assay type: ADME, cell-based; conditions: hct-116, 0.5 h
[12] = Drug level in human HCT116 cells protein lysate solution treated with 25 ug/mL compound 6 assessed as compound formation after 4 hrs by HPLC-MS method; assay type: ADME, cell-based; conditions: hct-116, 4 h

Drug metabolism [1]	inhibition [2]	Drug metabolism [5]	Drug metabolism (Serum [7])	Structure (SMILES)	inhibition (HCT-116 [3])	inhibition (HCT-116 [4])	inhibition (HCT-116 [6])	Drug metabolism [8]	Drug metabolism [9]	pIC50 (Histone deacetylase 11)	Drug metabolism (Serum [10])	Drug metabolism [11]	Drug metabolism [12]
metabolite_notdetected	Active	metabolite_detected	metabolite_notdetected	CC(C)[C@@H]1NC(=O)[C@]2(C)CSC(=N2)c2csc(n2)CNC(=O)C[C@@H](/C=C/CCSSC[C@H](NC(=O)OC(C)(C)C)C(=O)O)OC1=O	Active	inactive	Active	–	–	–	–	–	–
–	–	–	–	CC(C)[C@@H]1NC(=O)[C@]2(C)CSC(=N2)c2csc(n2)CNC(=O)C[C@@H](/C=C/CCS)OC1=O [LARGAZOLE THIOL]	–	–	–	metabolite_detected	metabolite_detected	8.52	metabolite_detected	metabolite_detected	metabolite_detected
